ChEMBL document CHEMBL3233004, “Analogue-based design, synthesis and biological evaluation of 3-substituted-(methylenehydrazono)indolin-2-ones as anticancer agents” (Eur J Med Chem, 2014)

How the values were obtained:
MCF7 [1] = assay: Cytotoxicity against human MCF7 cells assessed as surviving fraction at 10 uM after 48 hrs by SRB assay relative to control; format: functional
Summary of the method: (§1)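 MCF-7 cells (ATCC) grown in DMEM with 10% heat-inactivated fetal calf serum. Seeded at 10⁴ cells/well and left 24 h to attach. Compounds dissolved in DMSO and diluted with saline, then given to the monolayer for 48 h at 37 °C under 5% CO₂. Cells fixed, stained 30 min with 0.4% SRB in 1% acetic acid, washed four times with 1% acetic acid, and bound dye recovered in Tris-EDTA. Colour read on an ELISA reader.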

MCF7 [2] = assay: Cytotoxicity against human MCF7 cells assessed as surviving fraction at 50 uM after 48 hrs by SRB assay relative to control; format: functional; summary of the method: as §1
MCF7 [3] = assay: Cytotoxicity against human MCF7 cells assessed as surviving fraction at 25 uM after 48 hrs by SRB assay relative to control; format: functional; summary of the method: as §1
MCF7 [4] = assay: Cytotoxicity against human MCF7 cells assessed as surviving fraction at 100 uM after 48 hrs by SRB assay relative to control; format: functional; summary of the method: as §1
MCF7 [5] = assay: Cytotoxicity against human MCF7 cells assessed as surviving fraction after 48 hrs by SRB assay; format: functional, cell-based; settings: MCF7, 48 h; summary of the method: as §1

| Structure (SMILES) | Ratio (MCF7 [1]) | Ratio (MCF7 [2]) | Ratio (MCF7 [3]) | Ratio (MCF7 [4]) | IC50 (MCF7 [5]) [µM] |
| --- | --- | --- | --- | --- | --- |
| O=C1Nc2ccc(Cl)cc2/C1=N/N=C/c1ccco1 | 0.384 | 0.259 | 0.274 | 0.231 | 7.75 |
| Cc1ccc2c(c1)/C(=N/N=C/c1cccs1)C(=O)N2 | 0.227 | 0.099 | 0.132 | 0.137 | 6.75 |
| O=C1Nc2ccc(Cl)cc2/C1=N/N=C/c1cccs1 | 0.619 | 0.204 | 0.31 | 0.194 | 15.3 |
| O=C1Nc2ccc(F)cc2/C1=N/N=C/c1cccs1 | 0.616 | 0.331 | 0.505 | 0.308 | 25.8 |
| O=C1Nc2ccccc2/C1=N/N=C/c1ccc[nH]1 | 0.465 | 0.395 | 0.328 | 0.357 | 6.25 |
| Cc1ccc2c(c1)/C(=N/N=C/c1ccc[nH]1)C(=O)N2 | 0.473 | 0.221 | 0.351 | 0.206 | 9.25 |
| O=C1Nc2ccc(Cl)cc2/C1=N/N=C/c1ccc[nH]1 | 0.51 | 0.238 | 0.392 | 0.259 | 11.8 |
| O=C1Nc2ccc(F)cc2/C1=N/N=C/c1ccc[nH]1 | 0.671 | 0.456 | 0.274 | 0.528 | 10.8 |
| O=C1Nc2ccccc2/C1=N/N=C/c1ccco1 | 0.637 | 0.158 | 0.306 | 0.333 | 15.8 |
| Cc1ccc2c(c1)/C(=N/N=C/c1ccco1)C(=O)N2 | 0.436 | 0.195 | 0.213 | 0.102 | 8.75 |
| O=C1Nc2ccc(F)cc2/C1=N/N=C/c1ccco1 | 0.667 | 0.335 | 0.429 | 0.257 | 20.3 |
| O=C1Nc2ccccc2/C1=N/N=C/c1cccs1 | 0.352 | 0.522 | 0.602 | 0.546 | 8.25 |
| COc1cccc2c1C(=O)c1c(O)c3c(c(O)c1C2=O)C[C@@](O)(C(=O)CO)C[C@@H]3O[C@H]1C[C@H](N)[C@H](O)[C@H](C)O1 [DOXORUBICIN] | 0.257 | 0.098 | 0.158 | 0.125 | 6.1 |
